Read-outs that look alike come from different tables or passages of the source.
What was measured:
[1] = test system: OATP1B1 and OATP1B3 (not distinguished); type: cell-based, human; conditions: human, CHO cells stably expressing OATP1B1 or OATP1B3, pH 7.4, probe FMTX, 5 µM
OATP1B3 [2] = molecular target: T1, OATP1B3 (Homo sapiens, UniProt Q9NPD5); type: cell-based; conditions: for preferential inhibition of OATP1B3-mediated FMTX transport: compared with OATP1B1
T1 sequence (Q9NPD5 1-702): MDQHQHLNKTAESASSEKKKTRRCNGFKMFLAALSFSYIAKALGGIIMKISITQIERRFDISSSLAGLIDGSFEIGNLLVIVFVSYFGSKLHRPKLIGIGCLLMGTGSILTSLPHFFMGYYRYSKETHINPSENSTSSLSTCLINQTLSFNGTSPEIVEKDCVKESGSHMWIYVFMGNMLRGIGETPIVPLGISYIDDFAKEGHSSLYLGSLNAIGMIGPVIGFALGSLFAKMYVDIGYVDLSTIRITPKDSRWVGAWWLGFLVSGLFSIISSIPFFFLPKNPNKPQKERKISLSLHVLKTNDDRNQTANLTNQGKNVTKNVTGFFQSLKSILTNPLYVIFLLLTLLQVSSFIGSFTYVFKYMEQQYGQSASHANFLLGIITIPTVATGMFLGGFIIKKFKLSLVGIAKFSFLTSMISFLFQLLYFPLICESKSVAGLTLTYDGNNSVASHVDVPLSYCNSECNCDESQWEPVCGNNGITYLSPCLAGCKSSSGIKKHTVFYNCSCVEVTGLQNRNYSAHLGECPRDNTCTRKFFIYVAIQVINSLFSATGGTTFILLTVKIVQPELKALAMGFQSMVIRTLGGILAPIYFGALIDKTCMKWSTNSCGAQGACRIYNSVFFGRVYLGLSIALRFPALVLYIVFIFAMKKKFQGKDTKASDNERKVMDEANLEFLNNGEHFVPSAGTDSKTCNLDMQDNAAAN

OATP1B1 [3] = molecular target: T2, OATP1B1 (Homo sapiens, UniProt Q9Y6L6); type: cell-based; conditions: for preferential / selective inhibition of OATP1B1-mediated FMTX transport: compared with OATP1B3
T2 sequence (Q9Y6L6 1-691): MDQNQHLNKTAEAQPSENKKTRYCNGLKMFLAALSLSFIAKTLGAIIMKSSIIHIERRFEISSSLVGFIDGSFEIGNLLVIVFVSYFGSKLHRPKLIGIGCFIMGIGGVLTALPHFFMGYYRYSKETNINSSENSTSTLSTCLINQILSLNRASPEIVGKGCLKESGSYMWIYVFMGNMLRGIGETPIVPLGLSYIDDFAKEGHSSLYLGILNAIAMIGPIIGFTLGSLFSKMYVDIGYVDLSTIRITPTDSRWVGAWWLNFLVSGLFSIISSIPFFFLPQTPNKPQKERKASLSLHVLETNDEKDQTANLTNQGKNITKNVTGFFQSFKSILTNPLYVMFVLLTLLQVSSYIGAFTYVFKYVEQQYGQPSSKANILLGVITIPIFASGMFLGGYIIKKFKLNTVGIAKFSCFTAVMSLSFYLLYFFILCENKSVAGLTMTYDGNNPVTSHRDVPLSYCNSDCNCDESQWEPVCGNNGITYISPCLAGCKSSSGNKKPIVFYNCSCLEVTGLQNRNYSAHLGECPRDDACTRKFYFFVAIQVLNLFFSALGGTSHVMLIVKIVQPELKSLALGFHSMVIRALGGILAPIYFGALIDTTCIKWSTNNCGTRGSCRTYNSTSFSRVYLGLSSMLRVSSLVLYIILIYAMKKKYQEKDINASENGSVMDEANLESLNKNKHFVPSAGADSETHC

OATP1B1 and OATP1B3 = type: cell-based, human; conditions: primary screen of FMTX uptake by OATP1B1 or OATP1B3
OATP1B1 [4] = conditions: read-out: Ki, inhibition of fexofenadine transport, OATP1B1; cited from earlier work
OATP1B3 [5] = conditions: read-out: Ki, inhibition of fexofenadine transport, OATP1B3; cited from earlier work
OATP1B1 [6] = conditions: read-out: Ki, inhibition of BSP transport, OATP1B1; cited from earlier work
OATP1B3 [7] = conditions: read-out: Ki, inhibition of BSP transport, OATP1B3; cited from earlier work
OATP1B1 [8] = conditions: read-out: IC50, inhibition of bosentan transport, OATP1B1; ref Treiber et al. 5; cited from earlier work
OATP1B3 [9] = conditions: read-out: IC50, inhibition of bosentan transport, OATP1B3; ref Treiber et al. 5; cited from earlier work
OATP1B1 [10] = conditions: read-out: IC50, inhibition of Ro 48-5033 uptake, OATP1B1; ref Treiber et al. 5; cited from earlier work
OATP1B3 [11] = conditions: read-out: IC50, inhibition of Ro 48-5033 uptake, OATP1B3; ref Treiber et al. 5; cited from earlier work
OATP1B1 [12] = molecular target: T2, OATP1B1; type: cell-based; conditions: 24-well plates
OATP1B3 [13] = molecular target: T1, OATP1B3; type: cell-based
Outline: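 Stably transfected CHO cells were grown at 37 °C, 5% CO2 in DMEM with 10% FBS, L-proline and 500 μg/ml G-418, passaged twice weekly and used up to passage 55. Cells were washed with 37 °C uptake buffer (pH 7.4) and incubated with fluorescent compound at 37 °C. Cells were then washed four times with ice-cold buffer and lysed in 1% Triton X-100. Fluorescence was read at 485/528 nm, with Vmax expressed per mg protein per min.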

OATP1B1 [14] = conditions: read-out: Ki, inhibition of OATP1B1-mediated pitavastatin uptake; cited from earlier work
OATP2B1 = conditions: cited from earlier work
wild-type CHO cells = assay: FMTX uptake into wild-type CHO cells, 96-well plates; type: cell-based, Chinese Hamster; conditions: 5 μM FMTX, 30 min, room temperature
Outline: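 Cells were washed three times with room-temperature buffer and given 5 µM FMTX for 30 min at room temperature. They were then washed four times and lysed in 1% Triton X-100 in PBS. Fluorescence was read at ex 485/em 528 nm.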

[15] = substrate: O=C1OC2(c3ccc(O)cc3Oc3cc(O)ccc32)c2ccccc21; type: cell-based, human; conditions: other: 37 °C, 2 min, 24-well plates, net uptake
[16] = 5 μM FMTX, 30 min, room temperature, 96-well plates
[17] = 5 μM FMTX, 30 min, room temperature, 96-well plates, no inhibitor

CCN1C[C@]2(COC)[C@H](O)C[C@H](OC)[C@@]34[C@@H]5C[C@@]6(O)[C@H](OC(=O)c7ccccc7)[C@@H]5[C@@](OC(C)=O)([C@@H]([C@H](OC)[C@H]23)[C@@H]14)[C@@H](O)[C@@H]6OC [Aconitine]
IC50 at 30 min [1]: > 100 µM

C[C@H]1C[C@H]2[C@@H]3CCC4=CC(=O)C=C[C@]4(C)[C@@]3(Cl)[C@@H](O)C[C@]2(C)[C@@]1(O)C(=O)CO [Beclomethasone]
selectivity for OATP1B3 over OATP1B1 (OATP1B3 [2]; FMTX uptake IC50 values): about 5 fold
preferential inhibition of OATP1B3-mediated FMTX transport (OATP1B3 [2]): preferential inhibitors
preferential inhibition of OATP1B3-mediated FMTX transport (OATP1B3 [2]; listed as beclamethasone): preferentially inhibited OATP1B3

CC(C)C[C@H]1C(=O)N2CCC[C@H]2[C@]2(O)O[C@](NC(=O)[C@@H]3C=C4c5cccc6[nH]cc(c56)C[C@H]4N(C)C3)(C(C)C)C(=O)N12 [Ergocryptine]
preferential / selective inhibition of OATP1B1-mediated FMTX transport (OATP1B1 [3]): preferentially inhibited OATP1B1

CCOC(=O)c1cncn1[C@H](C)c1ccccc1 [Etomidate]
IC50 at 30 min [1]: > 100 µM

O=C(COc1ccc(Cl)cc1)N1CCN(Cc2ccc3c(c2)OCO3)CC1 [Fipexide]
preferential / selective inhibition of OATP1B1-mediated FMTX transport (OATP1B1 [3]): preferentially inhibited OATP1B1

Cc1ncc([N+](=O)[O-])n1CCO [Metronidazole]
IC50 at 30 min [1]: > 100 µM

CCOC(=O)Nc1ccc2c(c1)N(C(=O)CCN1CCOCC1)c1ccccc1S2 [Moricizine]
preferential inhibition of OATP1B3-mediated FMTX transport (OATP1B3 [2]): preferentially inhibited OATP1B3

O=C(O)c1cccnc1Nc1cccc(C(F)(F)F)c1 [Niflumic acid]
preferential / selective inhibition of OATP1B1-mediated FMTX transport (OATP1B1 [3]): preferentially inhibited OATP1B1

CCOc1cc(CC(=O)N[C@@H](CC(C)C)c2ccccc2N2CCCCC2)ccc1C(=O)O [Repaglinide]
preferential / selective inhibition of OATP1B1-mediated FMTX transport (OATP1B1 [3]): preferentially inhibited OATP1B1

CO[C@H]1/C=C/O[C@@]2(C)Oc3c(C)c(O)c4c(O)c(c(/C=N/N5CCN(C)CC5)c(O)c4c3C2=O)NC(=O)/C(C)=C\C=C\[C@H](C)[C@H](O)[C@@H](C)[C@@H](O)[C@@H](C)[C@H](OC(C)=O)[C@@H]1C [Rifampicin]
IC50 at 30 min [1]: 1.3 to 1.5 µM
Prestwick library screening result (OATP1B1 and OATP1B3): strongest inhibitors
Ki (OATP1B1 [4]): 0.5 µM
Ki (OATP1B3 [5]): 1.5 µM
Ki (OATP1B1 [6]): 17 µM
Ki (OATP1B3 [7]): 5 µM
IC50 (OATP1B1 [8]): 3.2 µM
IC50 (OATP1B3 [9]): 1.6 µM
IC50 (OATP1B1 [10]): ~50 µM
IC50 (OATP1B3 [11]): 0.8 µM

O=c1[nH]c(=O)n([C@H]2C[C@H](O)[C@@H](CO)O2)cc1C(F)(F)F [Trifluridine]
IC50 at 30 min [1]: > 100 µM

O=C1OC2(c3ccc(O)cc3Oc3cc(O)ccc32)c2ccccc21 [fluorescein]
transported by OATP1B1 (OATP1B1 [12]; 1 µM, 30 min): transported
Km at 2 min (OATP1B3 [13]; human, CHO cells stably expressing OATP1B3, pH 7.4): 82 ± 10 µM

CN(Cc1cnc2nc(N)nc(N)c2n1)c1ccc(C(=O)N[C@@H](CCC(=O)O)C(=O)O)cc1 [methotrexate]
inhibition at 30 min, 100 µM [1]: 30%
Ki (OATP1B1 [14]): > 300 µM

CC(=O)[C@H]1CC[C@H]2[C@@H]3CCC4=CC(=O)CC[C@]4(C)[C@H]3CC[C@]12C [progesterone]
IC50 (OATP1B1 [3]): 5.4 ± 1.9 µM
effect on OATP1B1-mediated FMTX uptake (OATP1B1 [3]; [16]): inhibited
EC50 (OATP1B3 [2]): 0.2 µM
effect on OATP1B3-mediated FMTX uptake (OATP1B3 [2]; [16]): stimulated
effect on OATP2B1-mediated estrone-3-sulfate uptake (OATP2B1): stimulate

CC(C)(C)NC(=O)[C@@H]1C[C@@H]2CCCC[C@@H]2CN1C[C@@H](O)[C@H](Cc1ccccc1)NC(=O)[C@H](CC(N)=O)NC(=O)c1ccc2ccccc2n1 [saquinavir]
Prestwick library screening result (OATP1B1 and OATP1B3): strongest inhibitors

Alexa Fluor® 488 methotrexate [AMTX]
substrate of OATP1B3 (OATP1B3 [13]; 1 µM, 30 min, 24-well plates): not transported

Bromocryptine
preferential / selective inhibition of OATP1B1-mediated FMTX transport (OATP1B1 [3]): preferentially inhibited OATP1B1

fluorescein-methotrexate [FMTX]
typical uptake, OATP1B1-expressing cells (OATP1B1 [3]; [16]): 15,060 ± 1,540 fluorescent units
signal-to-basal ratio of uptake, OATP1B1 (OATP1B1 [3]; [17]): 3.4
typical uptake, OATP1B3-expressing cells (OATP1B3 [2]; [16]): 33,880 ± 3,645 fluorescent units
signal-to-basal ratio of uptake, OATP1B3 (OATP1B3 [2]; [17]): 7.7
transported by OATP1B1 (OATP1B1 [12]; 1 µM, 30 min): transported
uptake signal, OATP1B1 (OATP1B1 [12]; 1 µM, 30 min, versus wild-type CHO): about 3 fold
Vmax, OATP1B1 (OATP1B1 [12]; 37 °C, 2 min): 961 ± 198 fluorescent units/mg protein * min
Km (OATP1B1 [12]; read-out: apparent Km, OATP1B1, 37 °C, 2 min, net uptake): 3.8 ± 0.7 µM
uptake signal, OATP1B3 (OATP1B3 [13]; 1 µM, 30 min, 24-well plates, versus wild-type CHO): about 4.5 fold
Vmax, OATP1B3 (OATP1B3 [13]; 37 °C, 2 min, 24-well plates): 4772 ± 709 fluorescent units/mg protein * min
fold higher transport efficiency of OATP1B3 than OATP1B1 (OATP1B3 [13]; Vmax/Km compared): 2–3 fold
Km (OATP1B3 [13]; read-out: apparent Km, OATP1B3, 37 °C, 2 min, 24-well plates, net uptake): 7.9 ± 2 µM
typical uptake, wild-type CHO cells (wild-type CHO cells): 4,400 ± 80 fluorescent units

B1: OATP1B1 (Homo sapiens) (protein)
chain: T2 sequence (Q9Y6L6 1-691)
Km [15]: 38 ± 5 µM

Source: PMC2864424 (Current Chemical Genomics, 2010)
